# sPLA2-III inh = Inhibits HGIII-sPLA2 liposome hydrolysis, primary screen. inhibition, % at 12.2 µM. QFRET BODIPY PC-A2 liposome hydrolysis, fluorescence. 0.56% of 370,000 active. Q9NZ20;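 active = inhibition above mean plus 3 SD of compounds lying within the high and low control bounds, cut at about 19% in these data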;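 also: 0% = median of test compound wells and 100% = no enzyme DMSO wells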
# PfM18AAP inh-1 = PfM18AAP enzyme inhibition. inhibition, % at 7.35 µM. recombinant PfM18AAP, H-Glu-NHMec fluorogenic cleavage. 1.2% of 290,000 active;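 active = inhibition above the campaign mean inhibition over all tested compounds plus 3 SD, cut at about 28% in these data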;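 also: 0% = plate median of test compound wells and 100% = 2 mM ZnCl2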
# VIM-2 inh = inhibitors of Pseudomonas aeruginosa VIM-2 metallo-beta-lactamase | inhibition, % at 5.6 µM | purified VIM-2, nitrocefin hydrolysis, epi-absorbance fluorescence | 0.89% of 290,000 active | AID 1527;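 active = inhibition above the mean of all tested compounds plus 3 SD, cutoff set per screening run, cut at about 7.5% in these data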;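 also: red hydrolysis product quenches plate fluorescence so inhibitors raise well fluorescence; 0% = enzyme with DMSO and 100% = DMSO without enzyme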
# IMP-1 inhibitor = inhibitors of Pseudomonas aeruginosa IMP-1 metallo-beta-lactamase. 0.45% of 290,000 active. inhibition, % at 5.6 µM. AID 1556. purified IMP-1, nitrocefin hydrolysis, epi-absorbance fluorescence;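 active = inhibition above the mean plus 3 SD of all compounds in the same screening run, cut at about 4.5% in these data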;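 also: 0% = IMP-1 with DMSO and 100% = DMSO wells lacking enzyme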
#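 System: purified IMP-1 / Input: IMP-1 dispensed at 0.2 nM / Medium: 50 mM HEPES pH 7.1, 50 µM ZnSO4, 0.05% Brij 35 / Timing: 15 min enzyme–compound preincubation, then 25 min nitrocefin reaction, 25 °C / Technique: plate fluorescence quenching by hydrolysis product, ex 480/em 530 nm / Repeats: singlicate testing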
# PfM18AAP inh-2 = PfM18AAP inhibition, confirmation; shares compounds with PfM18AAP inh-1; recombinant PfM18AAP, H-Glu-NHMec fluorogenic cleavage; inhibition, % at 7.35 µM; 28% of 2,400 active;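 active = mean inhibition over replicate wells above the hit cutoff set for the earlier primary screen, cut at about 29% in these data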;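 also: 0% = median of test compound wells and 100% = 2 mM ZnCl2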
# CTSL1 counter = Cathepsin L (human) inhibition, confirmation; shares compounds with PfM18AAP inh-1; purified cathepsin L1, Z-Leu-Arg-MCA fluorescence; inhibition, % at 5.96 µM; 2,400 tested, under 10 active; AID 2178;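 active = average inhibition across replicates above the hit cutoff set in the earlier primary screen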;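 also: 0% = median of test compound wells and 100% = Z-Phe-Ala-diazomethylketone 1 µM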
# Target sequence (P07711 whole entry, looked up): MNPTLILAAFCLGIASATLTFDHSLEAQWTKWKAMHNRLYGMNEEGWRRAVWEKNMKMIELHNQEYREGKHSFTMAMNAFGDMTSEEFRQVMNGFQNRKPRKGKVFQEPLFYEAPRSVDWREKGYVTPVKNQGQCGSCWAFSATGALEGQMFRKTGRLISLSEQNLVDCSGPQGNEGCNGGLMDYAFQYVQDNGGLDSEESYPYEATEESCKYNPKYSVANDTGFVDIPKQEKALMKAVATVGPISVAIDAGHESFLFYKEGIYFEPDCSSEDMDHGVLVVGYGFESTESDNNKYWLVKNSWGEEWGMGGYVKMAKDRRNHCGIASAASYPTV
# * marks the source's active call; other numbers are inactive results; / = no result shown. A selection: hits, their analogues and other compounds. The true share with any hit is near 2.4%.
SMILES,sPLA2-III inh,PfM18AAP inh-1,VIM-2 inh,IMP-1 inhibitor,PfM18AAP inh-2,CTSL1 counter
COC(=O)c1ccc(CNC(=O)c2ccc3c(c2)OCCO3)cc1,-2,1,-2,-3,/,/
COc1ccc(N(C(=O)CSCC(=O)Nc2cc(C)on2)C(C(=O)NC2CCCCC2)c2ccc(O)c(O)c2)cc1 (centres undefined),-23,61*,-1,0,48*,1
CC(C)(C)N=C1NN=C(c2ccc(S(=O)(=O)N3CCCCC3)cc2)CS1,-16,/,/,/,/,/
CCCC(C)NC(=O)CC1Oc2ccccc2NC1=O (centres undefined),9,/,/,/,/,/
Cc1ccc(Nc2nc(/N=C/NO)n[nH]2)cc1C,-7,33*,-3,-3,-4,-2
O=C(CNC(=O)c1cccs1)OCC(=O)c1ccc([N+](=O)[O-])cc1,5,45*,-5,-2,0,0
S=c1[nH]nc(Cc2n[nH]c(=S)n2-c2ccccc2)n1-c1ccccc1,11,35*,2,-2,2,3
CCCCCCNC(=O)C1CSCCS(=O)(=O)N1Cc1ccc(OC)cc1 (centres undefined),0,/,/,/,/,/
C[C@@H]1CN([C@@H](C)CO)C(=O)c2cc(C#Cc3ccccc3)cnc2O[C@H]1CN(C)C(=O)c1ccccc1F,-2,/,/,/,/,/
Cc1cccc(NC(=S)NNC(=O)c2ccco2)c1,17,9,-2,-3,/,/
CN1CCc2cccc3c2[C@@H]1Cc1ccc(O)c(O)c1-3,/,36*,2,-3,79*,3
COc1ccc(C(=O)CSc2ncn[nH]2)cc1OC,-4,12,0,-4,/,/
S=c1[nH]nc(Cn2nnc3ccccc32)n1-c1ccccc1,11,42*,-1,-2,0,0
CN(C)S(=O)(=O)c1cccc(-n2sc3ccccc3c2=O)c1,7,43*,-1,-4,43*,2
O=c1ccc2nc3ccccc3sc-2c1,-11,/,/,/,/,/
Cc1ccc(N2CSC3=C(C#N)C(c4cccs4)CC(=O)N3C2)cc1 (centres undefined),-4,33*,0,5.6*,-6,6
Oc1ccccc1NCC(O)Cn1ccc2ccccc21 (centres undefined),14,56*,-3,-3,18,1
N#Cc1ccccc1CSc1nc(N2CCCCC2)nc(N2CCCCC2)n1,-3,-1,-3,-1,/,/
O=C(Nc1ccccc1O)c1ccccc1O,-2,34*,-6,-2,29*,-5
Cc1cc(N/N=C/c2ccc(O)c(C)c2O)nc(-c2ccccc2O)n1,-34,44*,-4,-3,38*,4
COc1cc(O)c(NC(C)=O)c2nonc12,-1,33*,-3,-3,27,1
O=C1/C(=C/c2ccncc2)SC(=S)N1Nc1ccccc1,-16,32*,-2,-3,10,-6
CCN(CC)S(=O)(=O)c1ccc(N2CCCCC2)c(NC(=O)/C(C#N)=C/c2ccc(OC)cc2)c1,-24,0,-4,-3,/,/
CCCCn1c(=O)c2ccccc2n2c(=S)[nH]nc12,16,32*,-5,-4,-2,-3
CCn1c(CSc2ncn[nH]2)nc2cc(C(=O)O)ccc21,3,48*,-2,-1,9,6
SMILES,sPLA2-III inh,PfM18AAP inh-1,VIM-2 inh,IMP-1 inhibitor,PfM18AAP inh-2,CTSL1 counter
CN(C)C(=O)/C(=C/c1ccc(-c2cccc([N+](=O)[O-])c2)o1)NC(=O)c1ccccc1,-2,-7,6,-5,/,/
C=CCNC(=O)CSc1nc2c(c(=O)[nH]1)CCCC2,4,/,/,/,/,/
Cc1ccc(NC(=O)c2sc3nc(N4CCOCC4)c4c(c3c2N)CC(C)(C)OC4)cc1,5,39*,-5,-1,-55,2
COc1ccc([C@H]2N[C@]3(CCCN(Cc4ccc(C(F)(F)F)cc4)C3=O)[C@H]3C(=O)N(C)C(=O)[C@@H]23)cc1,-6,/,/,/,/,/
O=C(COc1ccc2ccccc2c1Br)Nn1cnnc1,-3,56*,0,-5,37*,-2
Nc1nncn1C(=O)c1ccccc1Cl,2,60*,-2,-6,55*,-1
CCOc1ccc2nc(NCCNC(=O)Nc3ccccc3)c(C#N)cc2c1,-1,6,-1,0,/,/
C=CCn1c(SCC(=O)OC(C)C)nnc1-c1ccc(C)cc1,7,/,/,/,/,/
CNC(=S)NNc1ccccc1[N+](=O)[O-],10,57*,2,-1,61*,1
NS(=O)(=O)c1ccc(NC(=S)N2CCC(Cc3ccccc3)CC2)cc1,-3,37*,-3,-4,-19,-4
CCOC(=O)c1csc(NC(=O)C2CCCN(S(=O)(=O)c3ccc([N+](=O)[O-])cc3)C2)n1 (centres undefined),-12,/,/,/,/,/
CC(=O)Nc1ccc(N2C(=O)CSC2c2ccc([N+](=O)[O-])cc2)cc1 (centres undefined),-1,0,-6,-3,/,/
COc1ccc(C(=O)Nc2ccc(/C(C)=N/NC(=O)c3ccccc3O)cc2)cc1OC,0,37*,1,0,-52,9
COC(=O)c1ccccc1NC(=O)CSc1[nH]c(=O)cc(C)c1C#N,-7,-4,-6,-3,/,/
CCN(CC)S(=O)(=O)c1ccc(C(=O)NCc2ccc(C)cc2)cc1,-9,-1,-2,-1,/,/
CCOC(=O)c1ccc(N2CSC3=C(C#N)C(c4cccs4)CC(=O)N3C2)cc1 (centres undefined),-4,32*,-3,-1,-8,6
O=C(Nc1cc(N2CCOCC2)ncn1)NC1(C(F)(F)F)Oc2ccccc2O1,11,76*,1,-2,66*,1
Cc1ccc(C)c(S(=O)(=O)Nc2ccc3[nH]c(=O)[nH]c3c2)c1,-3,-9,-5,-5,/,/
Cc1ccc(-c2nc(N/N=C/c3ccncc3)c3ccccc3n2)cc1,-33,43*,0,-2,-69,1
CCOC(=O)c1c(-c2ccc(C)o2)csc1NC(=O)CSc1ncn[nH]1,-37,61*,1,1,26,2
N#CC1=C(N)NC(=S)C(C(N)=O)C1c1ccc([N+](=O)[O-])cc1 (centres undefined),-1,48*,-4,-2,35*,7
CCOc1ccccc1NC(=O)C1CCCN(S(=O)(=O)c2ccc3c(c2)C(C)(C)C(=O)N3C)C1 (centres undefined),0,7,3,0,/,/
O=C(c1cc(-c2ccc(F)cc2)nc2ccccc12)N1CCN(C2CCS(=O)(=O)C2)CC1 (centres undefined),4,/,/,/,/,/
COC(=O)C1=C(C(C)=O)C(c2ccc(C(=O)OC)cc2)n2nnnc2N1 (centres undefined),3,52*,0,-3,-39,-3
Cc1ccc(/C=N/Nc2nc(Cl)c(Cl)cc2Cl)s1,8,46*,-3,-4,-42,-1
SMILES,sPLA2-III inh,PfM18AAP inh-1,VIM-2 inh,IMP-1 inhibitor,PfM18AAP inh-2,CTSL1 counter
CCNCCC(CCC(C)C)c1ccc2c(c1)OCO2 (centres undefined),-4,1,-3,-2,/,/
O=c1[nH]c2ccccc2nc1-c1ccccc1,2,-9,-2,-3,/,/
COC(=O)c1cn(C(=O)c2cccc(C)c2)c2ccccc12,2,-1,-3,-1,/,/
C=CCOc1c(Cl)cc(CNCCCN2CCOCC2)cc1OC,0,2,-1,-5,/,/
OCCCc1ccc(O)c(O)c1,0,45*,2,0,27,3
Cc1ccc(C(=O)NC(=S)NNC(=O)c2ccc([N+](=O)[O-])cc2)cc1,7,-1,-4,-4,/,/

# Screens as filed in PubChem BioAssay.
